Experimental data collected from several papers.
Protocols differ between the studies behind these lines.
CYP2D6: Cytochrome P450 2D6 (CYP2D6, Homo sapiens, UniProt P10635)
gag-pol integrase: Gag-Pol polyprotein, integrase (gag-pol, Human immunodeficiency virus 1, UniProt P12497)
Tumor necrosis factor receptor superfamily member 9: Tumor necrosis factor receptor superfamily member 9 (Homo sapiens, UniProt Q07011)
PPARA: Peroxisome proliferator-activated receptor alpha (PPARA, Homo sapiens, UniProt Q07869)
Drd2: D(2) dopamine receptor (Drd2, Rattus norvegicus, UniProt P61169)

Compound | target | test | system | setting | quantity | value
Cc1c(Cc2ccc(C(F)(F)F)nc2)c[nH]c1C(=O)NC(C)c1cnn(C)c1 (stereo not shown) | CYP2D6 | enzyme activity, inhibitor | human, liver microsomes | – | IC50 | 12.7 µM
O=C(O)[C@H](Cc1ccccc1)NC(=O)C1(c2ccc(-c3ccccc3)cc2)CCN(CCC(F)(F)F)CC1 | gag-pol integrase | enzyme activity, inhibitor, TR-FRET | – | – | IC50 | 263 µM
CCCC[C@@H]1NC(=O)[C@H](Cc2ccc(O)cc2)NC(=O)[C@@H]2CCCN2C(=O)[C@H](CC(=O)O)NC(=O)[C@H](C)NC(=O)[C@H](Cc2ccccc2)NC(=O)[C@@H]2CSCCC(=O)N3CN(CN(C3)C(=O)CCSC[C@@H](C(=O)N[C@@H](CNC(=O)CCOCCOCCOCCOCCOCCn3cc(CCC(=O)N[C@H]4CSCCC(=O)N5CN6CN(C5)C(=O)CCSC[C@H](NC(=O)[C@@H](CC(=O)O)NC(=O)[C@H](Cc5cccc7ccccc57)NC(=O)[C@@H]5CCCN5C4=O)C(=O)N[C@@H](CCSC)C(=O)N[C@@H](CCCCNC(=N)N)C(=O)N[C@@H](CC(=O)O)C(=O)N[C@@H](Cc4c[nH]c5ccccc45)C(=O)N[C@@H](CO)C(=O)N[C@@H]([C@@H](C)O)C(=O)N4CCC[C@H]4C(=O)N4C[C@H](O)C[C@H]4C(=O)N[C@@H](Cc4c[nH]c5ccccc45)C(=O)N[C@H](C(N)=O)CSCCC6=O)nn3)C(N)=O)NC1=O)C(=O)CCSC[C@H](NC(C)=O)C(=O)N[C@@H](CC(C)(C)C)C(=O)N1CCC[C@H]1C(=O)N[C@@H](CCC(=O)O)C(=O)N[C@H](C)C(=O)N1CCC[C@H]1C(=O)N[C@@H](Cc1ccc(O)cc1)C(=O)N2 | Tumor necrosis factor receptor superfamily member 9 | binding, SPR | – | – | Kd | 0.0034 µM
CC[C@H](C)[C@H](NC(=O)[C@H](CCCNC(=N)N)NC(=O)[C@H](CC(C)C)NC(=O)[C@@H](N)Cc1ccccc1)C(=O)N[C@@H](CCCNC(=N)N)C(=O)N1CCC[C@H]1C(=O)N[C@@H](CCCCN)C(=O)O | Alpha-1B adrenergic receptor (ADRA1B, Homo sapiens, UniProt P35368) | cell-free assay, radioligand | – | – | Ki | 6.9 µM
O=S(=O)(O)C(F)(F)C(F)(F)OC(F)(C(F)(F)F)C(F)(F)OC(F)C(F)(F)F (stereo not shown) | PPARA | reporter gene, agonist, luciferase | – | – | EC50 | 24 µM
CCCC[C@@H]1NC(=O)[C@H](Cc2ccc(O)cc2)NC(=O)[C@@H]2CCCN2C(=O)[C@H](CC(=O)O)NC(=O)[C@H](C)NC(=O)[C@H](Cc2ccccc2)NC(=O)[C@@H]2CSCCC(=O)N3CN(CN(C3)C(=O)CCSC[C@@H](C(=O)N[C@@H](C)C(N)=O)NC1=O)C(=O)CCSC[C@H](NC(C)=O)C(=O)N[C@@H](CC(C)(C)C)C(=O)N1CCC[C@H]1C(=O)N[C@@H](CCC(=O)O)C(=O)N[C@H](CCCCNC(=O)CCc1cn(CCOCCOCCOCCOCCOCCC(=O)N[C@H]3CSCCC(=O)N4CN5CN(C4)C(=O)CCSC[C@H](NC(=O)[C@@H](CCC(=O)O)NC(=O)[C@H](Cc4cccc6ccccc46)NC(=O)[C@@H]4CCCN4C3=O)C(=O)N[C@@H](CC(C)C)C(=O)N[C@@H](CCCCNC(=N)N)C(=O)N[C@@H](CC(=O)O)C(=O)N[C@@H](Cc3c[nH]c4ccccc34)C(=O)N[C@@H](CO)C(=O)N[C@@H]([C@@H](C)O)C(=O)N3CCC[C@H]3C(=O)N3C[C@H](O)C[C@H]3C(=O)N[C@@H](Cc3c[nH]c4ccccc34)C(=O)N[C@H](C(N)=O)CSCCC5=O)nn1)C(=O)N1CCC[C@H]1C(=O)N[C@@H](Cc1ccc(O)cc1)C(=O)N2 | Tumor necrosis factor receptor superfamily member 9 | binding, SPR | – | – | Kd | 0.0084 µM
CC(C)C[C@H](NC(=O)[C@H](Cc1ccccc1)NC(=O)[C@H](Cc1ccc(O)cc1)NC(=O)CNC(=O)[C@H](CCCCN)NC(=O)[C@H](CO)NC(=O)[C@H](CCC(N)=O)NC(=O)CNC(=O)[C@@H](NC(=O)[C@H](CO)NC(=O)[C@@H]1CCCN1C(=O)[C@H](CO)NC(=O)[C@H](CCC(N)=O)NC(=O)[C@H](Cc1ccc(O)cc1)NC(=O)[C@H](CCC(=O)O)NC(=O)[C@H](C)NC(=O)[C@H](CCCCN)NC(=O)[C@@H](N)Cc1ccccc1)C(C)C)C(=O)N[C@@H](Cc1ccccc1)C(=O)N[C@@H](CCCNC(=N)N)C(=O)N1CCC[C@H]1C(=O)N[C@@H](CCCNC(=N)N)C(=O)N[C@@H](CC(N)=O)C(N)=O | Neuromedin-U receptor 2 (NMUR2, Homo sapiens, UniProt Q9GZQ4) | ligand displacement, radioligand | – | cell membranes | IC50 | 4e-05 µM
O=C(Cc1ccccc1)N[C@H](C(=O)O)[C@@H]1N=C(C(=O)O)C(CSC(C(=O)O)c2ccccc2)CS1 (stereo partly shown) | Metallo-beta-lactamase VIM-2 (VIM-2, Escherichia coli, UniProt Q5U7L7) | enzyme activity, inhibitor, absorbance | – | – | IC50 | 65.6 µM
O=C(O)C(F)(F)C(F)(F)C(F)(F)C(F)(F)C(F)(F)C(F)(F)F | PPARA | reporter gene, agonist, luciferase | – | – | EC50 | 45 µM
c1ccc(-c2ncc(CN3CCN(c4ncccn4)CC3)[nH]2)cc1 | Drd2 | ligand displacement, radioligand | – | cell membranes | Ki | 0.817 µM
[Cd+2] | Protein phosphatase 1A (PPM1A, Homo sapiens, UniProt P35813, D38V) | enzyme activity, inhibitor, absorbance | – | pH 8 | Ki | 0.47 µM
CCCC[C@@H]1NC(=O)[C@H](Cc2ccc(O)cc2)NC(=O)[C@@H]2CCCN2C(=O)[C@H](CC(=O)O)NC(=O)[C@H](C)NC(=O)[C@H](Cc2ccccc2)NC(=O)[C@@H]2CSCCC(=O)N3CN(CN(C3)C(=O)CCSC[C@H](NC(C)=O)C(=O)N[C@@H](CC(C)(C)C)C(=O)N[C@@H](CCC(=O)O)C(=O)N[C@@H](CCC(=O)O)C(=O)N[C@H](CCCCNC(=O)CCc3cn(CCOCCOCCOCCOCCOCCC(=O)N[C@H]4CSCCC(=O)N5CN6CN(C5)C(=O)CCSC[C@H](NC(=O)[C@@H](CC(=O)O)NC(=O)[C@H](Cc5cccc7ccccc57)NC(=O)[C@@H]5CCCN5C4=O)C(=O)N[C@@H](CCSC)C(=O)N[C@@H](CCCCNC(=N)N)C(=O)N[C@@H](CC(=O)O)C(=O)N[C@@H](Cc4c[nH]c5ccccc45)C(=O)N[C@@H](CO)C(=O)N[C@@H]([C@@H](C)O)C(=O)N4CCC[C@H]4C(=O)N4C[C@H](O)C[C@H]4C(=O)N[C@@H](Cc4c[nH]c5ccccc45)C(=O)N[C@H](C(N)=O)CSCCC6=O)nn3)C(=O)N3CCC[C@H]3C(=O)N[C@@H](Cc3ccc(O)cc3)C(=O)N2)C(=O)CCSC[C@@H](C(N)=O)NC1=O | Tumor necrosis factor receptor superfamily member 9 | binding, SPR | – | – | Kd | 0.0096 µM
Cc1cc(SCc2sc(-c3ccc(C(F)(F)F)c(F)c3)nc2C)ccc1OCC(=O)O | PPARA | reporter gene, antagonist, luciferase | – | – | IC50 | 37.4 µM
CCCC[C@@H]1NC(=O)[C@H](Cc2ccc(O)cc2)NC(=O)[C@@H]2CCCN2C(=O)[C@H](CC(=O)O)NC(=O)[C@H](C)NC(=O)[C@H](Cc2ccccc2)NC(=O)[C@@H]2CSCCC(=O)N3CN(CN(C3)C(=O)CCSC[C@H](NC(C)=O)C(=O)N[C@@H](CC(C)(C)C)C(=O)N3CCC[C@H]3C(=O)N[C@@H](CCC(=O)O)C(=O)N[C@H](CCCCNC(=O)CCc3cn(CCOCCOCCOCCOCCOCCC(=O)N[C@H]4CSCCC(=O)N5CN6CN(C5)C(=O)CCSC[C@H](NC(=O)[C@@H](CC(=O)O)NC(=O)[C@H](Cc5cccc7ccccc57)NC(=O)[C@@H]5CCCN5C4=O)C(=O)N[C@@H](CCSC)C(=O)N[C@@H](CCCCNC(=N)N)C(=O)N[C@@H](CC(=O)O)C(=O)N[C@@H](Cc4c[nH]c5ccccc45)C(=O)N[C@@H](CO)C(=O)N[C@@H]([C@@H](C)O)C(=O)N4CCC[C@H]4C(=O)N4C[C@H](O)C[C@H]4C(=O)N[C@@H](Cc4c[nH]c5ccccc45)C(=O)N[C@H](C(N)=O)CSCCC6=O)nn3)C(=O)N3CCC[C@H]3C(=O)N[C@@H](Cc3ccc(O)cc3)C(=O)N2)C(=O)CCSC[C@@H](C(N)=O)NC1=O | Tumor necrosis factor receptor superfamily member 9 | binding, SPR | – | – | Kd | 0.00447 µM
CC(=O)N[C@@H](CC(C)C)C(=O)N[C@@H](CC(C)C)C(=O)N[C@@H](CC(C)C)C(=O)N[C@@H](CCCN=C(N)N)C(=O)N[C@H](C(=O)N[C@@H](CCCCN)C(=O)N[C@@H](CCCN=C(N)N)C(N)=O)C(C)C | Proprotein convertase subtilisin/kexin type 7 (Homo sapiens, UniProt Q16549) | enzyme activity, inhibitor | – | – | Ki | 1.52 µM
O=C(O)c1cc[c]([Hg][Cl])cc1 | Beta-lactamase TEM (bla, Escherichia coli, UniProt P62593) | enzyme activity, inhibitor | – | – | IC50 | > 30 µM
Cc1c(Cc2ccc(C(F)(F)F)nc2)c[nH]c1C(=O)NC(C)c1cn[nH]c1 (stereo not shown) | CYP2D6 | enzyme activity, inhibitor | human, liver microsomes | – | IC50 | 0.75 µM
O=C(O)[C@H](Cc1ccccc1)NC(=O)C1(c2ccccc2)CCN(Cc2ccccc2)CC1 | gag-pol integrase | enzyme activity, inhibitor, TR-FRET | – | – | IC50 | 194 µM
CC(c1ccccc1)n1cc(-c2ncccn2)c(=O)[nH]c1=O (stereo not shown) | Hepatocyte growth factor receptor (MET, Homo sapiens, UniProt P08581) | binding | – | – | Kd | 2.51 µM
O=S(=O)(O)C(F)(F)C(F)(F)C(F)(F)C(F)(F)C(F)(F)C(F)(F)F | PPARA | reporter gene, agonist, luciferase | – | – | EC50 | 61 µM
O=C(O)[C@H](Cc1ccc2ccccc2c1)NC(=O)C1(c2ccc(-c3ccccc3)cc2)CCN(CCC(F)(F)F)CC1 | gag-pol integrase | enzyme activity, inhibitor, TR-FRET | – | – | IC50 | 93.5 µM
Clc1ccc(N2CCN(Cc3c[nH]c4ncccc34)CC2)cc1 | Drd2 | ligand displacement, radioligand | – | cell membranes | Ki | 0.656 µM
